# Active and inactive are the calls of the source. The calls are words filed in the database; no cut-off is given here.
# Experiments:
# [1] = biological target: Estrogen receptor beta (Homo sapiens) (UniProt Q92731); experiment: Displacement of [3H]estradiol from human recombinant ERbeta assessed as relative binding affinity after 1 hr by liquid scintillation counting relative to estradiol
# Procedure, shortened: (§1)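 Recombinant human ERα or ERβ (0.25 pmol) incubated with [3H]-E2 (10 nM) plus test compound, 1 h at room temperature; compound in DMSO (5% final). Nonspecific binding defined with diethylstilbestrol (10 µM). Receptor–ligand complexes captured on hydroxyapatite, washed, resuspended in ethanol, counted by liquid scintillation.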
# [2] = biological target: T1, Estrogen receptor (Homo sapiens) (UniProt P03372); experiment: Displacement of [3H]estradiol from human recombinant ERalpha assessed as relative binding affinity after 1 hr by liquid scintillation counting relative to estradiol; procedure, shortened: as §1
# T1 sequence (whole entry): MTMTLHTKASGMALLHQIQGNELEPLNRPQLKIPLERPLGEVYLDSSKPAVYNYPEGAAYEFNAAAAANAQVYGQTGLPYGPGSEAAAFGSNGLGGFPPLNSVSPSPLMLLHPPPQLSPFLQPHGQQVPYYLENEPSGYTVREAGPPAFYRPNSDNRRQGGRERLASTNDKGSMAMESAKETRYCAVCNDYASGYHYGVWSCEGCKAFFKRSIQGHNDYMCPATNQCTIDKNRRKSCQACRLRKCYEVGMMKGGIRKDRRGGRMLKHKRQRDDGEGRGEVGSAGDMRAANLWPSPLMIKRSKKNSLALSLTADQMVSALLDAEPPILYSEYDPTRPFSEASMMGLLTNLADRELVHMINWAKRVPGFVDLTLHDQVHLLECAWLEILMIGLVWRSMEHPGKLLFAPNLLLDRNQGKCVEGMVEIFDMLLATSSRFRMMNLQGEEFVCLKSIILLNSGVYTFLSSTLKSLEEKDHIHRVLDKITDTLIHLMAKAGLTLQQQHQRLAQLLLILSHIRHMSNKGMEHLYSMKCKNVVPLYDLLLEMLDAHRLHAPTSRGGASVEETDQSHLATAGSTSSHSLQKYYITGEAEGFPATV
# [3] = organism: Homo sapiens; experiment: Selectivity ratio of IC50 for human placental 17beta-HSD1 to IC50 for human placental 17beta-HSD2
# [4] = biological target: T2, 17-beta-hydroxysteroid dehydrogenase type 2 (Homo sapiens) (UniProt P37059); experiment: Inhibition of 17beta-HSD2; settings: concentration not given here
# T2 sequence (whole entry): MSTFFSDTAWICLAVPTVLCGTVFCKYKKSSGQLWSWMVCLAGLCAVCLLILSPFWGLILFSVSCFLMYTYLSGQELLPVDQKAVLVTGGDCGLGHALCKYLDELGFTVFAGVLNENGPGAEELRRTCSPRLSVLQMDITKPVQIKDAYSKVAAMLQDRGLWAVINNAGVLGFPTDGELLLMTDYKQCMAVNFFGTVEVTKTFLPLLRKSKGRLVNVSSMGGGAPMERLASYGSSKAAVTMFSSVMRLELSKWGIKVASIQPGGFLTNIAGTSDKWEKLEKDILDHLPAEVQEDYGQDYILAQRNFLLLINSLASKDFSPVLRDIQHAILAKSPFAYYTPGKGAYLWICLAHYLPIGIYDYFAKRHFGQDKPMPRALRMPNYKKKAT
# Procedure, shortened: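 Human placental microsomal fraction (150,000 g) with NAD+ 1500 µM, 37 °C, in 50 mM phosphate buffer containing 20% glycerol and 1 mM EDTA; DMSO 1% final. Started with unlabelled plus [3H]-E2 (500 nM final), run 20 min, stopped with HgCl2, ether-extracted. E1/E2 separated by HPLC with radioflow detection; % conversion = E1/(E1+E2)×100. At least three independent experiments.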
# [5] = biological target: T3, 17-beta-hydroxysteroid dehydrogenase type 1 (Homo sapiens) (UniProt P14061); experiment: Inhibition of human placental 17beta-HSD1 using [2,4,6,7-3H]-estrone as substrate at 1 uM after 10 mins by radio flow detector-based HPLC analysis in presence of NADH as cofactor
# T3 sequence (whole entry): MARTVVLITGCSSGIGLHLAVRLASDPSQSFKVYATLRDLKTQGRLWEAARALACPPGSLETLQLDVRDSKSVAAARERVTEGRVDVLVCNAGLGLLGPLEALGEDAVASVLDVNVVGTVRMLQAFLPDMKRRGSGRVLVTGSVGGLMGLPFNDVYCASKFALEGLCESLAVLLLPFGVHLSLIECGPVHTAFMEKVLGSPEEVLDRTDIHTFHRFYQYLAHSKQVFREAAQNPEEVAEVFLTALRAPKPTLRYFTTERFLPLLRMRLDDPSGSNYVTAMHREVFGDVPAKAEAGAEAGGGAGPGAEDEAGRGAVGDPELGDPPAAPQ
# Procedure, shortened: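 Placental enzyme from the cytosolic fraction after ammonium sulfate precipitation. Incubated with NADH 500 µM, test compound and unlabelled plus [3H]-E1 (500 nM final), 10 min at 37 °C. Stopped, extracted, and steroids separated by HPLC with radioflow detection, as for the type 2 assay.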
# [6] = biological target: T2, 17-beta-hydroxysteroid dehydrogenase type 2 (Homo sapiens); experiment: Inhibition of human placental 17beta-HSD2 assessed as formation of [2,4,6,7-3H]-estrone using [2,4,6,7-3H]-estradiol as substrate at 1 uM after 20 mins by radio flow detector-based HPLC analysis in presence of NAD+ as cofactor
# [7] = biological target: T4, 17-beta-hydroxysteroid dehydrogenase type 2 (Homo sapiens, UniProt P37059); experiment: Inhibition of human placental 17beta-HSD2 assessed as formation of [2,4,6,7-3H]-estrone using [2,4,6,7-3H]-estradiol as substrate after 20 mins by radio flow detector-based HPLC analysis in presence of NAD+ as cofactor
# T4 sequence (P37059 whole entry): T2 sequence (whole entry)
# [8] = biological target: T5, 17-beta-hydroxysteroid dehydrogenase type 1 (Homo sapiens, UniProt P14061); experiment: Inhibition of human placental 17beta-HSD1 using [2,4,6,7-3H]-estrone as substrate after 10 mins by radio flow detector-based HPLC analysis in presence of NADH as cofactor
# T5 sequence (P14061 whole entry): T3 sequence (whole entry)
# Procedure, shortened: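 Enzyme was the ammonium sulfate–precipitated cytosolic fraction of fresh homogenised human placenta. It was incubated at 37 °C for 10 min with NADH (500 µM), inhibitor, and unlabelled plus [3H]-E1 (final 500 nM, 0.15 µCi). Reaction stopped with HgCl2, then ether extraction. E1/E2 were separated by HPLC with radioflow detection.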
# Chain of Estrogen receptor beta (Homo sapiens) (Q92731 whole entry): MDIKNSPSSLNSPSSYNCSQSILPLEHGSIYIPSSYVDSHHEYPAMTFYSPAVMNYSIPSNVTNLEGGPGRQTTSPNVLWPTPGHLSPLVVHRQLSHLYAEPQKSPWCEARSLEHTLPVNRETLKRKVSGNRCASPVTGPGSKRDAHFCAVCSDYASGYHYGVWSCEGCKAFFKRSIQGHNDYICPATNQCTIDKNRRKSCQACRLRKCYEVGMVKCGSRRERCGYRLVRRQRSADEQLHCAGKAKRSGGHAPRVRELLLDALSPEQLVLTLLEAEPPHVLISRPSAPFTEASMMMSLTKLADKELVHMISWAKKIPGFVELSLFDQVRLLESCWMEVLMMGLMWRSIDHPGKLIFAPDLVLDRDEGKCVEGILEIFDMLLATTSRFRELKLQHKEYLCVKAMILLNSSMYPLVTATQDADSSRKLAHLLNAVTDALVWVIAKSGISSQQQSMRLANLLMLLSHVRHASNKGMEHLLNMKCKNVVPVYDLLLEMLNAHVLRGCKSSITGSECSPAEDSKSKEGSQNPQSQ
Compound,RBA [1],RBA [2],Ratio IC50 [3],other results
CN(Cc1cccc(O)c1)C(=O)c1ccc(-c2ccccc2O)s1,< 0.1%,< 0.1%,20,–
CN(Cc1ccccc1)C(=O)c1ccc(-c2ccc(O)cc2)s1,< 0.1%,< 0.1%,–,–
CN(Cc1cccc(O)c1)C(=O)c1ccc(-c2ccc(F)cc2)s1,< 0.1%,< 0.1%,–,–
Cn1nc(-c2cccc(O)c2)nc1-c1ccc(-c2cccc(O)c2)s1,–,–,–,inhibition [4]: 30%
COc1cccc(CN(C)C(=O)c2ccc(-c3cccc(OC)c3)s2)c1,< 0.1%,< 0.1%,> 250,–
CN(Cc1cccc(O)c1)C(=O)c1ccc(-c2cccc(O)c2F)s1,< 0.1%,< 0.1%,–,–
COc1ccc(-c2ccc(C(=O)N(C)Cc3cccc(O)c3)s2)cc1,< 0.1%,< 0.1%,> 250,–
Cc1cccc(-c2ccc(C(=O)N(C)Cc3cccc(O)c3)s2)c1,< 0.1%,< 0.1%,65,–
COc1cccc(-c2ccc(C(=O)N(C)Cc3ccccc3)s2)c1,< 0.1%,< 0.1%,–,–
COc1cccc(CN(C)C(=O)c2ccc(-c3ccccc3OC)s2)c1,< 0.1%,< 0.1%,–,inhibition [5]: inactive; inhibition [6]: 49%
CN1C(=O)C[C@@H](c2ccccc2)[C@H]1[C@H](O)c1ccc(-c2cccnc2)s1,–,–,–,IC50 [7]: 0.05 µM
COc1cccc(CN(C)C(=O)c2ccc(-c3ccc(C#N)cc3)s2)c1,< 0.1%,< 0.1%,–,inhibition [5]: inactive; inhibition [6]: inactive
CN(Cc1cccc(O)c1)C(=O)c1ccc(-c2cccc(O)c2)cc1,< 0.1%,< 0.1%,–,–
CN(Cc1cccc(O)c1)C(=O)c1ccc(-c2ccccc2)s1,< 0.1%,< 0.1%,–,–
CN(Cc1cccc(O)c1)C(=O)c1ccc(-c2cccc(F)c2)s1,< 0.1%,< 0.1%,10,–
COc1ccccc1-c1ccc(C(=O)N(C)Cc2ccccc2)s1,< 0.1%,< 0.1%,–,–
COc1cccc(CN(C)C(=O)c2ccc(-c3cccc(OC)c3)cc2)c1,< 0.1%,< 0.1%,–,–
C[C@]12CC[C@@H]3c4ccc(O)cc4CC[C@H]3[C@@H]1CC[C@@]21CCCC(=O)O1,< 0.1%,< 0.1%,–,inhibition [4]: 62%; inhibition [6]: 65%

Compound,RBA [1],RBA [2],Ratio IC50 [3],other results
Cc1cccc(-c2ccc(C(=O)N(C)Cc3cccc(O)c3)cc2)c1,< 0.1%,< 0.1%,–,–
COc1cccc(CN(C)C(=O)c2cccc(-c3cccc(OC)c3)c2)c1,< 0.1%,< 0.1%,–,–
CN(Cc1cccc(O)c1)C(=O)c1cccc(-c2cccc(O)c2)c1,< 0.1%,< 0.1%,8,–
CN(Cc1cccc(O)c1)C(=O)c1ccc(-c2ccc(O)cc2)s1,< 0.1%,< 0.1%,15,–
CN(Cc1cccc(O)c1)C(=O)c1ccc(-c2ccc(C#N)cc2)s1,< 0.1%,< 0.1%,–,–
COc1ccc(-c2ccc(C(=O)N(C)Cc3ccccc3)s2)cc1,< 0.1%,< 0.1%,–,–
CN(Cc1cccc(O)c1)C(=O)c1cccc(-c2ccc(O)cc2)c1,< 0.1%,< 0.1%,–,–
CN(Cc1ccccc1)C(=O)c1ccc(-c2ccccc2O)s1,< 0.1%,< 0.1%,–,–
COc1cccc(CN(C)C(=O)c2ccc(-c3cccc(C)c3)cc2)c1,< 0.1%,< 0.1%,> 375,–
COc1ccc(-c2cccc(C(=O)N(C)Cc3cccc(OC)c3)c2)cc1,< 0.1%,< 0.1%,–,inhibition [5]: inactive; inhibition [6]: 11%
CN(C(=O)Cc1cccc(O)c1)c1cccc(-c2ccc(O)cc2)c1,< 0.1%,< 0.1%,–,inhibition [5]: inactive; inhibition [6]: 39%
CN(Cc1cccc(O)c1)C(=O)c1ccc(-c2cccc(N(C)C)c2)s1,< 0.1%,< 0.1%,75,–
Cn1nc(-c2cccc(O)c2)nc1-c1ccc(-c2cccc(O)c2)cc1,–,–,–,inhibition [4]: 42%
CN(Cc1cccc(O)c1)C(=O)c1ccc(-c2cccc(O)c2)s1,< 0.1%,< 0.1%,14,IC50 [8]: 5.45 µM
COc1ccc(-c2ccc(C(=O)N(C)Cc3cccc(OC)c3)s2)cc1,< 0.1%,< 0.1%,–,–
COc1cccc(-c2ccc(C(=O)N(C)Cc3cccc(O)c3)s2)c1F,< 0.1%,< 0.1%,73,–
COc1cccc(CN(C)C(=O)c2ccc(-c3ccccc3)s2)c1,< 0.1%,< 0.1%,–,–
CN(Cc1ccccc1)C(=O)c1ccc(-c2cccc(O)c2)s1,< 0.1%,< 0.1%,–,–

# — ChEMBL document CHEMBL1914317, “Triazole ring-opening leads to the discovery of potent nonsteroidal 17β-hydroxysteroid dehydrogenase type 2 inhibitors” (Eur J Med Chem, 2011)
